Experimental data reported in ChEMBL document CHEMBL1154750 (J Med Chem, 2010).

Tests used:
[1] = target: Neuraminidase (Influenza A virus (A/Puerto Rico/8/1934(H1N1)), UniProt P03468); experiment: Inhibition of Influenza Virus A/PR/8/34 neuraminidase chemiluminescence-based enzyme inhibition assay
Procedure, shortened: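 Chemiluminescent NA assay using NA-Star 1,2-dioxetane sialic acid substrate. Virus culture supernatant was serially 2-fold diluted in NA-Star buffer, and the dilution giving 40:1 signal-to-noise was used. Compound was preincubated with virus for 20 min at 37 C, then substrate (1:500) was added for 30 min at room temperature. Mean of six untreated virus controls set to 100%. IC50 from n = 3 assays, triplicate wells.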

[2] = target: T1, Neuraminidase (Influenza A virus, UniProt B4URF0); experiment: Inhibition of Influenza Virus A/Potsdam/15/81 (H1N1) neuraminidase
T1 sequence (B4URF0 whole entry): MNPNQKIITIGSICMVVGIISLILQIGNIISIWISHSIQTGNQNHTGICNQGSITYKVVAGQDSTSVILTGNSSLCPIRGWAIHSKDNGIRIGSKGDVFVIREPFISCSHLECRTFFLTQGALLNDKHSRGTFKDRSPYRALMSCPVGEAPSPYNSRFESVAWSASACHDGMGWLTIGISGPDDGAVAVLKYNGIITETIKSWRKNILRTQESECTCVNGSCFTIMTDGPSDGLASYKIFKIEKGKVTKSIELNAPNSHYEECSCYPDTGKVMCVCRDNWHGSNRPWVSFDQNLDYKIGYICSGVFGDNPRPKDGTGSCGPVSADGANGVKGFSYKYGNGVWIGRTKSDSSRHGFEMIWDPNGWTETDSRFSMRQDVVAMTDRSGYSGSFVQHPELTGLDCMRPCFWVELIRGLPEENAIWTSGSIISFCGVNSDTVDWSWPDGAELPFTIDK

[3] = tested on: Influenza A virus; experiment: Antiviral activity against Influenza A virus (A/Puerto Rico/8/34(H1N1)) in MDCK cells assessed as reduction in plaque number by plaque reduction assay; settings: A/Puerto Rico/8/1934(H1N1)
[4] = Cytotoxicity against MDCK cells; assay type: cell-based, Canis lupus familiaris; settings: dog
Procedure, shortened: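 Confluent 3-day-old MDCK monolayers in EMEM with 10% FBS were exposed to serial 2-fold dilutions (triplicate) for 72 h at 37 °C, 5% CO2. Cells were fixed and stained with crystal violet-formalin, dye was extracted, and OD was read at 550/630 nm. Viability is given relative to six mock-treated controls. CC50 comes from the mean dose-response curve of two independent assays.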

[5] = target: T1, Neuraminidase; experiment: Inhibition of Influenza Virus A/Horneburg/IDT7489/08 (H1N1) neuraminidase
Procedure, shortened: (§1)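 Swine H1N1 isolate NA measured by NA-Star chemiluminescence. The virus supernatant dilution giving 40:1 signal-to-noise was incubated with compound for 20 min at 37 C, then dioxetane sialic acid substrate (1:500) was added for 30 min at room temperature. Six untreated virus controls set to 100%. IC50 from n ≥ 4 assays, triplicate wells.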

[6] = target: T1, Neuraminidase; experiment: Inhibition of Influenza Virus A/Brest/IDT7490/08 (H1N1) neuraminidase; procedure, shortened: as §1
[7] = target: T1, Neuraminidase; experiment: Inhibition of Influenza Virus A/Belzig/2/01 (H1N1) neuraminidase; design: species or system Influenza A virus (A/swine/Belzig/2/2001(H1N1))
Procedure, shortened: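 Swine H1N1 NA assayed by NA-Star chemiluminescence. Compound was mixed with the diluted virus supernatant (dilution giving 40:1 signal-to-noise) for 20 min at 37 C, then substrate (1:500) was added for 30 min at room temperature. Activity relative to six untreated virus controls; IC50 from one assay, each concentration in triplicate.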

Chain of Neuraminidase (Influenza A virus (A/Puerto Rico/8/1934(H1N1)), UniProt P03468) (P03468 whole entry): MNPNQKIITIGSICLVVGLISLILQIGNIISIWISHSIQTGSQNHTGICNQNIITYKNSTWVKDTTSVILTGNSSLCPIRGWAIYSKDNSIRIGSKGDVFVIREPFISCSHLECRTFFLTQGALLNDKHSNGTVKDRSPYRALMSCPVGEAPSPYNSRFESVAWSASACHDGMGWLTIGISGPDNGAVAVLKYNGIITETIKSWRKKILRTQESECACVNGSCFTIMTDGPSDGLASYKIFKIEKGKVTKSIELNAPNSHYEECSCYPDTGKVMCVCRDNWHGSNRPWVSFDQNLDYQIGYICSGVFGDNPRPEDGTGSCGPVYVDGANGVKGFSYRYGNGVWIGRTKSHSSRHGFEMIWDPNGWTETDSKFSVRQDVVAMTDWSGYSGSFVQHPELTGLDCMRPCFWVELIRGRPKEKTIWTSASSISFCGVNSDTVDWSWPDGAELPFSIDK

SMILES	IC50 [1]	also measured
CC(C)=CCC/C(C)=C/CC/C(C)=C/CO [FARNESOL]	81.4 µM	–
O[C@@H](CCc1ccccc1)C[C@H](O)/C=C/c1ccccc1	29.8 µM	–
O=C(/C=C/C=C/c1ccccc1)CCc1ccccc1	6.1 µM	–
O=C(/C=C(O)\C=C\c1ccccc1)CCc1ccccc1	4.67 µM	–
O[C@@H](CC/C=C/c1ccccc1)CCc1ccccc1	4.13 µM	–
O=C(CCc1ccccc1)C[C@@H]1C[C@@H](c2ccccc2)c2c(cc(/C=C/c3ccccc3)oc2=O)O1 [KATSUMADAIN A]	1.05 µM	IC50 [2]: 0.00073 µM; IC50 [3]: 11.8 µM; CC50 [4]: 66.9 µM; IC50 [5]: 0.00111 µM; IC50 [6]: 0.00164 µM; IC50 [7]: 0.00059 µM
